Results pooled from the literature.
Each line is one published result; the experiments were not run side by side.
Organism: Pseudomonas aeruginosa
Observed: microbial growth

C=CCOc1c(C)c(O)c(C(=O)/C=C/c2ccccc2)c(OC)c1C — MIC (broth dilution; ATCC27853): 5000 µg/mL
CCN1CCN(C(=O)N[C@@H](C(=O)N[C@@H]2C(=O)N3C(C(=O)O)=C(CSc4nnnn4C)CS[C@H]23)c2ccc(O)cc2)C(=O)C1=O — MIC (broth dilution; PAO1): 4 µg/mL
CCCCCCC/C=C/C(=O)N1CC(=O)/C(=C(\C)O)C1=O — MIC (PA01): 200 µg/mL
Cc1ccc2nc(-c3ccc([N+](=O)[O-])cc3)n(Cc3ccccc3Cl)c2c1 — MIC (broth dilution; ATCC27853): 256 µg/mL
CC1=NN(CNC(=O)c2ccccc2)C(=O)C1=NNn1c(-c2ccccc2)nc2ccccc2c1=O — MIC (broth dilution; 24 h): 51.9 µM
CCCCC(=O)N1C(=O)/C(=C(/C)O)C(=O)C1CC(C)C (stereo not shown) — MIC (PA01): > 200 µg/mL
CCCCCCCCCC(=O)Oc1c(C)c(O)c(C(=O)/C=C/c2ccccc2)c(OC)c1C — MIC (broth dilution; ATCC27853): 5000 µg/mL
CN(C)CC(C)(C)CNc1nc(Cl)c2c(c1O)C(=O)C1=C(O)[C@]3(O)C(=O)C(C(N)=O)=C(O)[C@@H](N(C)C)[C@@H]3C[C@@H]1C2.Cl — MIC (broth dilution; ATCC27853): 32 µg/mL
CCCCCCC#Cc1cncc(-c2nnc(SCc3ccc([N+](=O)[O-])o3)n2C)c1 — MIC: ≥ 20 µg/mL
O=C(O)c1cn(C2CC2)c2cc(N3CCNCC3)c(F)cc2c1=O — MIC (broth dilution; ATCC10145; 18 h): > 5 µg/mL
C[C@H]1[C@H](NC(=O)/C(=N\OC(C)(C)C(=O)O)c2csc(N)n2)C(=O)N1S(=O)(=O)O — MIC (agar dilution; ATCC27): 4 µg/mL
CC(C)Oc1c(NC(=O)c2ccc(NC(=O)[C@H](CC(N)=O)NC(=O)c3ccc(NC(=O)c4ccc(NC(N)=O)cc4)cc3)cc2)ccc(C(=O)Nc2ccc(C(=O)O)cc2)c1O — MIC (PA14): > 64 µg/mL
CN(C)c1cc(CNCC(C)(C)C)c(O)c2c1C[C@H]1C[C@H]3[C@H](N(C)C)C(O)=C(C(N)=O)C(=O)[C@@]3(O)C(O)=C1C2=O — MIC (broth dilution; ATCC27853): > 32 µg/mL
C/C(=C\c1ccc(C#N)cc1)C(=O)Nc1ccc(C(=O)N[C@@H](CC(N)=O)C(=O)Nc2ccc(C(=O)Nc3ccc(C(=O)Nc4ccc(C(=O)O)cc4)c(O)c3OC(C)C)cc2)cc1 — MIC (PA14): 1 µg/mL
Clc1ccc(Cn2c(-c3ccc(Cl)cc3)nc3ccccc32)cc1 — MIC (broth dilution; ATCC27853): 256 µg/mL
Clc1cccc(NCc2ccc(Oc3ccccn3)cc2)c1 — MIC: > 50 µg/mL
CC(C)Oc1c(NC(=O)c2ccc(NC(=O)[C@H](CC(N)=O)NC(=O)c3ccc(NC(=O)c4ccccc4[N+](=O)[O-])cc3)cc2)ccc(C(=O)Nc2ccc(C(=O)O)cc2)c1O — MIC (PA14): > 64 µg/mL
O=C(O)c1cn(C2CC2)c2cc(N3CCNCC3)c(F)cc2c1=O — MIC: 1.6 µg/mL
CCCCCCC#Cc1cncc(-c2nnc(SCc3ccc([N+](=O)[O-])cc3)n2C)c1 — MIC: ≥ 20 µg/mL
COc1c(C)c(OS(=O)(=O)c2ccc3ccccc3c2)c(C)c(OS(=O)(=O)c2ccc3ccccc3c2)c1C(=O)/C=C/c1ccccc1 — MIC (broth dilution; ATCC27853): 5000 µg/mL
CCCc1nc(N(C)C)c2c(c1O)C(=O)C1=C(O)[C@]3(O)C(=O)C(C(N)=O)=C(O)[C@@H](N(C)C)[C@@H]3C[C@@H]1C2.Cl.Cl — MIC (broth dilution; ATCC27853): > 32 µg/mL
CN[C@H](CC(C)C)C(=O)N[C@H]1C(=O)N[C@@H](CC(N)=O)C(=O)N[C@H]2C(=O)N[C@H]3C(=O)N[C@H](C(=O)N[C@H](C(=O)O)c4cc(O)cc(O)c4-c4cc3ccc4O)[C@H](O)c3ccc(c(Cl)c3)Oc3cc2cc(c3O[C@@H]2O[C@H](CO)[C@@H](O)[C@H](O)[C@H]2O[C@H]2C[C@](C)(N)[C@H](O)[C@H](C)O2)Oc2ccc(cc2Cl)[C@H]1O — MIC (broth dilution; ATCC27853; 18 h): > 32 µg/mL
CN(C)[C@@H]1C(O)=C(C(N)=O)C(=O)[C@@]2(O)C(O)=C3C(=O)c4c(O)cnc(-c5ccccc5)c4C[C@H]3C[C@@H]12.Cl.Cl — MIC (broth dilution; ATCC27853): > 32 µg/mL
C[C@@H](O)[C@H]1C(=O)N2C(C(=O)O)=C(S[C@@H]3CN[C@H](C(=O)N(C)C)C3)[C@H](C)[C@H]12 — MIC (broth dilution; ATCC27853): 0.25 µg/mL
CC(C)Oc1c(NC(=O)c2ccc(NC(=O)[C@H](CC(N)=O)NC(=O)c3ccc(NC(=O)C(C)Oc4ccccc4)cc3)cc2)ccc(C(=O)Nc2ccc(C(=O)O)cc2)c1O (stereo partly shown) — MIC (PA14): > 64 µg/mL
CCCCCCC/C=C/C(=O)N1C(=O)/C(=C(/C)O)C(=O)C1Cc1ccc(OC(C)(C)C)cc1 (stereo not shown) — MIC (PA01): > 200 µg/mL
CCn1cc(C(=O)O)c(=O)c2cc(F)c(N3CCNCC3)cc21 — MIC (broth dilution; ATCC9027): 2 µM
C/C(=C\c1ccc(O)cc1)C(=O)Nc1ccc(C(=O)N[C@@H](CC(N)=O)C(=O)Nc2ccc(C(=O)Nc3ccc(C(=O)Nc4ccc(C(=O)O)cc4)c(O)c3OC(C)C)cc2)cc1 — MIC (PA14): 1 µg/mL
CN(C)[C@@H]1C(O)=C(C(N)=O)C(=O)[C@@]2(O)C(O)=C3C(=O)c4c(cc5ccccc5c4O)C[C@H]3C[C@@H]12 — MIC (broth dilution; ATCC27853): 32 µg/mL
CC(C)Oc1c(NC(=O)c2ccc(NC(=O)[C@H](CC(N)=O)NC(=O)c3ccc(NC(=O)c4ccc(C#N)cc4)cc3)cc2)ccc(C(=O)Nc2cc(C(=O)O)n(C)c2)c1O — MIC (PA14): > 64 µg/mL
CNC(=O)c1cc(Oc2ccc(NC(=O)Nc3ccc(Cl)c(C(F)(F)F)c3)cc2)ccn1 — MIC (DSM19882): > 100 µM
NC[C@H]1O[C@H](O[C@H]2[C@H](O)[C@@H](O[C@H]3O[C@H](CO)[C@@H](O)[C@H](N)[C@H]3O)[C@H](N)C[C@@H]2N)[C@H](N)C[C@@H]1O — MIC (broth dilution): 13 µM
O=C1NN=C(N=Cc2ccccc2O)C1=NNn1c(-c2ccccc2)nc2ccccc2c1=O — MIC (broth dilution; 24 h): 111 µM
NC1CCCCc2c1[nH]c1ccc(Cl)c(Cl)c21 (stereo not shown) — MIC (broth dilution; PAO1; 18 h): 256 µg/mL
Cc1ccc(C)n1-c1ccc(-c2nnc(-c3ccc(Br)cc3)[nH]2)cc1 — MIC (broth dilution; ATCC10145; 18 h): 125 µg/mL
CCCNc1nc(Cl)c2c(c1O)C(=O)C1=C(O)[C@]3(O)C(=O)C(C(N)=O)=C(O)[C@@H](N(C)C)[C@@H]3C[C@@H]1C2.Cl.Cl.Cl — MIC (broth dilution; ATCC27853): 32 µg/mL
O=C(CCCCCCCCCC[P+](c1ccccc1)(c1ccccc1)c1ccccc1)Nc1ccc(O)c(O)c1.[Br-] — MIC (broth dilution; ATCC27853; 18 h): > 32 µg/mL
CC1(C)SC2C(NC(=O)C(NC(=O)C3=C(O)C(c4ccccc4)NC3=O)c3ccccc3)C(=O)N2C1C(=O)O (stereo not shown) — MIC: 50 µg/mL
Cc1ccc(C)n1-c1ccc(-c2nnc(-c3ccccc3[N+](=O)[O-])[nH]2)cc1 — MIC (broth dilution; ATCC10145; 18 h): 250 µg/mL
O=c1cc(-c2ccccc2)oc2cc(O)c(O)c(O)c12 — MIC (broth dilution; PAO1): 256 µg/mL
CN(C)[C@@H]1C(O)=C(C(N)=O)C(=O)[C@@]2(O)C(O)=C3C(=O)c4c(cc5ccc(CN6CCCCC6)cc5c4O)C[C@H]3C[C@@H]12 — MIC (broth dilution; ATCC27853): 32 µg/mL
CC(C)Oc1c(NC(=O)c2ccc(NC(=O)[C@H](CC(N)=O)NC(=O)c3ccc(NC(=O)c4ccc(C#N)c(F)c4)cc3)cc2)ccc(C(=O)Nc2ccc(C(=O)O)cc2)c1O — MIC (PA14): 8 µg/mL
Cc1cccc(NCc2ccc(Oc3ccccn3)cc2)c1 — MIC: > 25 µg/mL
CCN1CCN(C(=O)N[C@@H](C(=O)N[C@@H]2C(=O)N3[C@@H]2SC(C)(C)[C@@H]3C(=O)O)c2ccccc2)C(=O)C1=O — MIC: 12.5 µg/mL
O=[N+]([O-])c1ccc(-c2nc3cc(Cl)ccc3[nH]2)o1 — MIC (broth dilution; ATCC27853): > 64 µg/mL
COc1ccc(-c2nc3ccccc3n2Cc2ccccc2)cc1OC — MIC (broth dilution; ATCC27853): 256 µg/mL
CC(C)(C)OCC1NC(=O)C(C(=O)NC(C(=O)NC2C(=O)N3C2SC(C)(C)C3C(=O)O)c2ccccc2)=C1O (stereo not shown) — MIC: 12.5 µg/mL
CN(C)[C@@H]1C(O)=C(C(N)=O)C(=O)[C@@]2(O)C(O)=C3C(=O)c4c(cc5ccc(-c6ccccc6)cc5c4O)C[C@H]3C[C@@H]12 — MIC (broth dilution; ATCC27853): 32 µg/mL
Cc1cc(C(=O)Nc2ccc(C(=O)N[C@@H](CC(N)=O)C(=O)Nc3ccc(C(=O)Nc4ccc(C(=O)Nc5ccc(C(=O)O)cc5)c(O)c4OC(C)C)cc3)cc2)ccc1C#N — MIC (PA14): 4 µg/mL
